From PubChem BioAssay AID504383 (The Scripps Research Institute Molecular Screening Center, 2011)
Out of some 2,500 compounds screened, about 1,200 (48%) were called active.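 How the source made its calls: active means mean activation above the low control average plus 3 SD, as set in the primary screen (cut at about 12% in these data); inactive means the rest.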 The set was probably picked from earlier hits. This is one part of the list.

Each molecule was assayed against Troponin I, cardiac muscle (Homo sapiens) + Troponin T, cardiac muscle (Homo sapiens) + Troponin C, slow skeletal and cardiac muscles (Homo sapiens) (UniProt P19429+P45379+P63316) (assay: calcium sensitizers of cardiac thin filaments – biochemical, IANBD-TnC fluorescence, triplicate, confirmation (AID 504383;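 further: 0% = DMSO at 0.472 mM calcium and 100% = DMSO at 2.9 mM calcium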)). Conditions: IANBD-labeled cardiac RTF, Ca2+ sensitivity fluorescence; at 7.2 µM; stronger effect = higher value; scaled from EC20 to saturating calcium; tested at EC20 calcium, 0.472 mM.
Method in brief: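 Material: labelled regulated thin filaments; Reagent: 0.472 mM calcium; Incubation: 15 min compound incubation with filaments at 25 °C; Detection: filament fluorescence intensity; Evaluation: fluorescence increase normalised to calcium controls; Benchmarks: low control EC20 calcium, high control EC100 calcium.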
`COc1cc2c3nnc(-c4ccc(F)cc4)c-3cn(Cc3ccc(C)cc3)c2cc1OC` was tested, and the activation was 3.15% (inactive).
In the case of `O=c1c2ccccc2nc2n1CCCN2`, the activation is reported as 17.2% (active).
For `CCn1c(C(C)NC(C)=O)nc2ccccc21` (stereo not drawn), the activation was 16.6% (active).
With `CN1C(=CC=C2C=C(I)C(=O)C(I)=C2)C(C)(C)c2ccccc21` the activation was 4.78% (inactive).
With `Cc1ccsc1/C=C/C1=Cc2c(sc(NC(=O)CSc3n[nH]c(N)n3)c2C#N)C(C)(C)C1` the activation was 6.84% (inactive).
For `Cc1cc(/C=N/NC(N)=S)c(O)c(/C=N/NC(N)=S)c1`, the activation was 480% (active).
For `O=c1[nH]c(-[n+]2ccccc2)c(/C=N/NC([S-])=Nc2ccccc2)s1`, the activation was 8.23% (inactive).
For `CCOC(=O)c1cc2c(=O)n3ccccc3nc2n(CCOC)c1=NC(=O)c1c(-c2c(F)cccc2Cl)noc1C`, the activation was 8.32% (inactive).
With `CC(O)c1cccc(N=Cc2ccc3ccccc3c2O)c1` (stereo not drawn) the activation was 13.9% (active).
For `CCN(C(=O)CSc1nnc(COc2ccccc2F)n1N)c1c(N)n(Cc2ccccc2)c(=O)[nH]c1=O`, the activation was 1020% (active).
For `Cc1cc(C(=O)COc2cccc3cccnc23)c(C)n1C`, the activation was 60.1% (active).
`COc1ccccc1/C=C/C=C1\Oc2c(ccc(O)c2CN(C)C)C1=O` was tested, and the activation was 24.3% (active).
`CCc1ccc(NC(=O)C2CCN(S(=O)(=O)c3ccc4[nH]c(=O)ccc4c3)CC2)cc1` was tested, and the activation was 12.1% (active).
`COCCNC(=O)c1c(CS(=O)(=O)c2ccccc2)noc1C(=O)NCc1ccccc1` was tested, and the activation was -1.16% (inactive).
For `O=C(Nc1nc2c(s1)CN(Cc1ccccc1)CC2)c1cccc(S(=O)(=O)N2CCc3ccccc32)c1`, the activation was 5.41% (inactive).
For `CCOC(=O)CCC(=O)NCc1ccc2c(c1)cc(C)n2C`, the activation was 11.9% (active).
In the case of `Cn1c(=O)c(NCCO)c2c3c(cccc31)C(=O)c1ccccc1-2`, the activation is reported as 4.78% (inactive).
In the case of `COc1ccc(C2=NN(C(=O)CSc3ncccn3)C(c3ccc(C)cc3)C2)cc1` (stereo not drawn), the activation is reported as 505% (active).
`COc1ccc(CC(=O)N(C)Cc2cccc(F)c2)cc1S(=O)(=O)N1CCOCC1` was tested, and the activation was 12.3% (active).
`O=C(COC(=O)c1cc(-c2cccc3ccccc23)nc2ccccc12)NC1CCS(=O)(=O)C1` (stereo not drawn) was tested, and the activation was 13.5% (active).
In the case of `COc1cc(/C=C/c2sc3ccccc3[n+]2CCCS(=O)(=O)[O-])ccc1O`, the activation is reported as 7.82% (inactive).
With `COc1ccc(N=Nc2nc3ccc(Br)cc3n2C)cc1` the activation was 10.6% (inactive).
In the case of `COc1ccc(N=C2NC(=O)S/C2=C\c2ccc(N(C)C)cc2)cc1`, the activation is reported as 54.9% (active).
With `O=c1oc2ccccc2cc1-c1nc(-c2cccs2)cs1` the activation was 7.53% (inactive).
`COc1ccc(C(=O)O)cc1S(=O)(=O)NCCc1ccccn1` was tested, and the activation was 5.17% (inactive).
In the case of `O=C(NCc1ccccc1)C1=C[C@H](C2CC2)C[C@H](OCc2ccc(CO)cc2)O1`, the activation is reported as -0.14% (inactive).
In the case of `COC(=O)C1=C(CSc2nc3c(cc2C#N)CN(C)CC3)OC(N)=C(C#N)C1c1ccccc1F` (stereo not drawn), the activation is reported as 10.6% (inactive).
With `C=CCNc1oc(COc2ccc(C)cc2)nc1C#N` the activation was 25.2% (active).
With `CCOC(=O)/C(=C\C=C1/Sc2ccccc2N1CC)C(C)=O` the activation was 20% (active).
For `O=C1CC(c2ccccc2)=NN1c1ccc([N+](=O)[O-])cc1`, the activation was 10.7% (inactive).
With `CN(C)c1ccc(C2C=C(c3ccc(Cl)cc3OC(F)F)Nc3ncnn32)cc1` (stereo not drawn) the activation was 80% (active).
For `CCN(CC)c1ccc(/C=C2\C(=N)N3N=C(CC(=O)N4CCOCC4)SC3=NC2=O)cc1`, the activation was 16.5% (active).
With `CN1CCN(CCNC(=O)Nc2ccc(Cl)cc2)CC1` the activation was 13.4% (active).
With `NC(=O)c1ccc(NC(=O)COC(=O)c2c3c(nc4ccccc24)/C(=C\c2ccc4c(c2)OCO4)CCC3)cc1` the activation was 11.7% (active).
With `O=C(N1CCOCC1)N1CCN(c2ccc(F)cc2)CC1` the activation was 2.34% (inactive).
With `COc1ccc(/C=C2/SC(c3ccc(C)cc3)=NC2=O)cc1OC` the activation was 34.6% (active).
For `Cc1nccc(-c2cccc(N/N=C(\C#N)C(=O)c3ccccc3)c2)n1`, the activation was 6.06% (inactive).
With `Cc1ccc(/C=C2\Oc3c(ccc(O)c3CN3CCN(C)CC3)C2=O)cc1` the activation was 1.83% (inactive).
For `Cc1ccc(C(=O)COC(=O)C2CCC2)cc1`, the activation was 9.89% (inactive).
With `O=c1oc2ccccc2cc1-c1ccc(O)cc1O` the activation was 94.9% (active).
`CCN1CCN(c2c(/C=C3\SC(=S)N(Cc4ccco4)C3=O)c(C)c(C#N)c(=O)n2C)CC1` was tested, and the activation was 4.2% (inactive).
For `Cc1noc(C)c1C(=O)Nc1nc2ccccc2s1`, the activation was 28.4% (active).
`O=C1N(c2cccc(Cl)c2)C(c2ccccc2)N2CCCN12` (stereo not drawn) was tested, and the activation was 6.5% (inactive).
`CCOC(=O)c1c(NC(=O)CSc2nc3cc(Cl)ccc3c(=O)n2Cc2ccco2)sc(C(=O)N(C)C)c1C` was tested, and the activation was 9.02% (inactive).
For `CCOc1ccccc1N1CCN(CC(=O)N(CC(C)C)c2c(N)n(CC(C)C)c(=O)[nH]c2=O)CC1`, the activation was 35.3% (active).
With `Cc1ccc(S(=O)(=O)Nc2nc3ccccc3nc2NCc2ccco2)cc1` the activation was 23.7% (active).
With `O=C1CCNc2ccc(-c3ccccc3)cc21` the activation was 7.84% (inactive).
With `CC[n+]1c(/C=C/N(C)c2ccccc2)oc2ccccc21` the activation was 0.87% (inactive).
`CC(C)(C)c1ccc(C(=O)Nc2cccc3ncccc23)cc1` was tested, and the activation was 10.2% (inactive).
In the case of `Cn1nccc1NC(=O)Nc1cccc(Cl)c1Cl`, the activation is reported as 51.6% (active).
With `C=CCNc1nc2c(c(=O)[nH]c(=O)n2C)n1CCCc1ccccc1` the activation was 9.95% (inactive).
For `COc1cccc(CNC(=O)C2CCCN(c3nc4ccccc4o3)C2)c1` (stereo not drawn), the activation was 1.39% (inactive).
`Cc1c(C(=O)NC2CC2)oc2ccccc12` was tested, and the activation was 7.6% (inactive).
In the case of `Cc1ccccc1-n1c(O)c(/C=C/C=Nc2ccccc2)c(=O)[nH]c1=O`, the activation is reported as 19.4% (active).
For `Cc1cc(C)cc(C(=O)NC(CC(N)=O)c2ccc(N3CCCCCC3)c([N+](=O)[O-])c2)c1` (stereo not drawn), the activation was 3.03% (inactive).
With `CCN(CC)c1ccc2cc(C(C)=O)c(=O)oc2c1` the activation was 0.78% (inactive).
With `O=C(O)c1ccccc1-c1ccc(/C=C2\SC(=O)N(c3ccccc3)C2=O)o1` the activation was 9.01% (inactive).
In the case of `CC(C)CC1=NN2C(=N)/C(=C\c3coc4ccccc4c3=O)C(=O)N=C2S1`, the activation is reported as 13.7% (active).
In the case of `O=C1c2cccc3cc([N+](=O)[O-])cc(c23)C(=O)N1CCN1CCCC1`, the activation is reported as 8.4% (inactive).
With `OCCc1c[nH]c2ccccc12` the activation was 6.66% (inactive).
In the case of `Cc1cccn2c(=O)c3cc(C#N)c(=NC(=O)c4cccs4)n(CCCOC(C)C)c3nc12`, the activation is reported as 4.3% (inactive).
With `Cc1ccc(C)c(C(=O)CCC(=O)NCc2ccc(Cl)cc2)c1` the activation was 10.5% (inactive).
`COCCOC(=O)c1sc(=S)n(CCOC)c1N` was tested, and the activation was 7.49% (inactive).
